Active and inactive are the calls of the source. The calls are words filed in the database; no cut-off is given here.
How the values were obtained:
[1] = target: T1, Peroxisome proliferator-activated receptor alpha (Homo sapiens) (UniProt Q07869); experiment: Agonist activity at human Gal4-fused PPARalpha LBD expressed in African green monkey CV1 cells cotransfected with pRL-SV40 plasmid assessed as maximum efficacy measured after 24 hrs by luciferase reporter gene assay relative to control; type: cell-based; conditions: CV-1
T1 sequence (whole entry): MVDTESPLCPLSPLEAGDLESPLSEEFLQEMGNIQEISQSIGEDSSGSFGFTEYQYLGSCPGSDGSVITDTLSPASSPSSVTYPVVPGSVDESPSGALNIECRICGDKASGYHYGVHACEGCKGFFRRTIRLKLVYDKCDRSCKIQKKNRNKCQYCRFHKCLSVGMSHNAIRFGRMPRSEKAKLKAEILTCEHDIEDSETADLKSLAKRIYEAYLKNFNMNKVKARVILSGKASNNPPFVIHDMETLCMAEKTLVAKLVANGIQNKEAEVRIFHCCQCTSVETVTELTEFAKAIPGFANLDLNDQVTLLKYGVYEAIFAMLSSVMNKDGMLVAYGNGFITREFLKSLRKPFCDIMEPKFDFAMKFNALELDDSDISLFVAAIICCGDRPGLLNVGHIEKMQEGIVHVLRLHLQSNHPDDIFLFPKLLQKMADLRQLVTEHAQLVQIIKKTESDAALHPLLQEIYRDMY
How it was run: (§1)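 CV1 African green monkey kidney cells were cotransfected, in DMEM with 5% charcoal-stripped FBS, with two plasmids: an SV40-driven Gal4 DBD–PPARα or PPARδ LBD hybrid, and a 5×Gal4-element firefly luciferase reporter. Cells were replated at 15000/well for 4 h, then exposed to 0.17 nM–10 μM in half-log steps for 24 h. Luciferase was read, normalized to maximum from 10 μM reference agonist, and fit by a 4-parameter model.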

[2] = target: T2, Peroxisome proliferator-activated receptor delta (Homo sapiens, UniProt Q03181); experiment: Agonist activity at human Gal4-fused PPARdelta LBD expressed in African green monkey CV1 cells cotransfected with pRL-SV40 plasmid measured after 24 hrs by luciferase reporter gene assay; type: cell-based, CV-1; how it was run: as §1
T2 sequence (Q03181 whole entry): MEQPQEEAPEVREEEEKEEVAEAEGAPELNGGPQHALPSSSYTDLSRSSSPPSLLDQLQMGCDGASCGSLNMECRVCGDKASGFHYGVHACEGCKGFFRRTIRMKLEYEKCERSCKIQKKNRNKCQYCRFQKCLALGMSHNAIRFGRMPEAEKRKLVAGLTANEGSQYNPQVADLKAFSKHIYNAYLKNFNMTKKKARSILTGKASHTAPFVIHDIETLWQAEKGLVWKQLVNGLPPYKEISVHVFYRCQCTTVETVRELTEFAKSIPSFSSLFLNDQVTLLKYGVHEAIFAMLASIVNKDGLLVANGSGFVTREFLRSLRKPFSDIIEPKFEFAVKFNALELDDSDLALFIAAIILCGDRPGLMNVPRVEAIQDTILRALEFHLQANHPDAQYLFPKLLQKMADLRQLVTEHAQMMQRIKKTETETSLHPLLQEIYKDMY

[3] = Metabolic stability in mouse liver microsomes assessed as compound hydrolysis incubated for 30 mins by LC-MS/MS analysis; type: ADME, Microsome; conditions: read-out: Drug degradation
How it was run: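 Incubated 30 min with mouse or human liver microsomes. Stability reported as % metabolized.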

[4] = Clearance in human hepatocytes by LC-MS/MS analysis; type: ADME, cell-based, Hepatocyte
[5] = Clearance in mouse plasma at 3 mg/kg, po or 1 mg/kg, iv by LC/MS/MS analysis; type: ADME, organism-based
How it was run: (§2)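 Mice, rats and beagle dogs were dosed. Blood was collected into EDTA at set time points and processed to plasma for LC/MS/MS bioanalysis. Parameters were derived by noncompartmental analysis.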

[6] = Clearance in dog plasma at 3 mg/kg, po or 1 mg/kg, iv by LC/MS/MS analysis; type: ADME, organism-based, Canis lupus familiaris; how it was run: as §2
[7] = Volume of distribution at steady state in mouse at 3 mg/kg, po or 1 mg/kg, iv by LC/MS/MS analysis; type: ADME, organism-based; conditions: in vivo, read-out: Vdss
How it was run: (§3)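 Dosed to mice, rats or beagle dogs. Blood collected at selected time points with EDTA anticoagulant, processed to plasma and analysed by LC/MS/MS. Parameters obtained by noncompartmental analysis.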

[8] = Volume of distribution at steady state in rat at 3 mg/kg, po or 1 mg/kg, iv by LC/MS/MS analysis; type: ADME, organism-based; conditions: in vivo, read-out: Vdss; how it was run: as §3
[9] = Volume of distribution at steady state in dog at 3 mg/kg, po or 1 mg/kg, iv by LC/MS/MS analysis; type: ADME, organism-based, Canis lupus familiaris; conditions: in vivo, read-out: Vdss; how it was run: as §3
[10] = Half-life in mouse at 3 mg/kg, po or 1 mg/kg, iv by LC/MS/MS analysis; type: ADME, organism-based; conditions: in vivo; how it was run: as §3
[11] = Half-life in dog at 3 mg/kg, po or 1 mg/kg, iv by LC/MS/MS analysis; type: ADME, organism-based, Canis lupus familiaris; conditions: in vivo; how it was run: as §3
[12] = Cmax in mouse plasma at 3 mg/kg, po or 1 mg/kg, iv by LC/MS/MS analysis; type: ADME, organism-based; parameters: dose 3 mg/kg; how it was run: as §2
[13] = Cmax in dog plasma at 3 mg/kg, po or 1 mg/kg, iv by LC/MS/MS analysis; type: ADME, organism-based, Canis lupus familiaris; parameters: dose 3 mg/kg; how it was run: as §2
[14] = Tmax in rat at 3 mg/kg, po or 1 mg/kg, iv by LC/MS/MS analysis; type: ADME, organism-based; conditions: in vivo; how it was run: as §3
[15] = Oral bioavailability in rat at 3 mg/kg by LC/MS/MS analysis; type: ADME, organism-based; conditions: in vivo; how it was run: as §3
[16] = Oral bioavailability in mouse at 3 mg/kg by LC/MS/MS analysis; type: ADME, organism-based; conditions: in vivo; how it was run: as §3
[17] = Oral bioavailability in dog at 3 mg/kg by LC/MS/MS analysis; type: ADME, organism-based, Canis lupus familiaris; conditions: in vivo; how it was run: as §3
[18] = Elimination half-life in dog plasma at 3 mg/kg, po or 1 mg/kg, iv by LC/MS/MS analysis; type: ADME, organism-based, Canis lupus familiaris; how it was run: as §3
[19] = Drug metabolism in dog feces assessed as metabolite formation by LC-MS/MS analysis; type: ADME, tissue-based, Canis lupus familiaris
[20] = Drug metabolism in dog plasma assessed as metabolite formation by LC-MS/MS analysis; type: ADME, cell-free, Canis lupus familiaris
[21] = target: Voltage-gated inwardly rectifying potassium channel KCNH2 (Homo sapiens, UniProt Q12809); experiment: Inhibition of human ERG at 10 to 100 uM; conditions: dose 10-100 µM
Sequence of Voltage-gated inwardly rectifying potassium channel KCNH2 (Q12809 whole entry): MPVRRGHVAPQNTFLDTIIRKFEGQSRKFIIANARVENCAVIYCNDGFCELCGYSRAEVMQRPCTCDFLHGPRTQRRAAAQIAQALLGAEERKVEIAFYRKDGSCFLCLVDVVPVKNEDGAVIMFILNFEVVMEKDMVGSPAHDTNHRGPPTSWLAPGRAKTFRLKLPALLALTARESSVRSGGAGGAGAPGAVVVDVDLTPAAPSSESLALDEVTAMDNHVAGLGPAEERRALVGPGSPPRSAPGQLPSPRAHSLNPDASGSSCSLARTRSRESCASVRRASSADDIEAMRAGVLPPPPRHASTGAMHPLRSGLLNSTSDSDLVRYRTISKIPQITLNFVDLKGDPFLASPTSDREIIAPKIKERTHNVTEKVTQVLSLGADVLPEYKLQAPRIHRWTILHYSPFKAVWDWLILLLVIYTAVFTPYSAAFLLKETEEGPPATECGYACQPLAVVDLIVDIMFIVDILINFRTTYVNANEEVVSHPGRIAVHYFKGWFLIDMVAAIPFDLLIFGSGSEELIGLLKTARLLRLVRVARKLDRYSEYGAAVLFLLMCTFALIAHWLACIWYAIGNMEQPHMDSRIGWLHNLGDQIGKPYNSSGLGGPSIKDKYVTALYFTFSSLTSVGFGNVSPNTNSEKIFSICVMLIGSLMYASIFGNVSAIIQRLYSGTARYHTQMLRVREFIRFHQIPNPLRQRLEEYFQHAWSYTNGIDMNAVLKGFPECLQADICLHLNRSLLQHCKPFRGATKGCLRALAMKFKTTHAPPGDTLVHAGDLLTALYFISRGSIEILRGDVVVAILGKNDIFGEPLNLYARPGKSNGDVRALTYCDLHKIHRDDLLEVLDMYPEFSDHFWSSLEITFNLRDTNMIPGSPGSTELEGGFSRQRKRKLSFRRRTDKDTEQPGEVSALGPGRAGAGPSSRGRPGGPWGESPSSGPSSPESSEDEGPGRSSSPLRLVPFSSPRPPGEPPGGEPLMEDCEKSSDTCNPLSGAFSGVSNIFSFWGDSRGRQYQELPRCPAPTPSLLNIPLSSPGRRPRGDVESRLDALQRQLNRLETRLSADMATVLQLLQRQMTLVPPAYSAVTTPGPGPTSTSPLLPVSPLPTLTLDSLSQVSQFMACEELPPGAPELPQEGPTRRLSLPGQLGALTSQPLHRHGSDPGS

[22] = system: Mus musculus; experiment: Hypoglycemic activity in Balb/c mouse assessed as reduction in blood glucose level at 0.03 to 3 mg/kg, po administered 60 mins prior to glucose challenge and measured at 7 to 60 mins by IPGTT; type: functional, organism-based; conditions: dose 0.03-3 mg/kg
[23] = system: Mus musculus; experiment: Agonist activity at GPR40 in Balb/c mouse assessed as increase in GLP-1 levels in blood at 30 mg/kg, po measured at 15 to 180 mins by ELISA; type: functional, organism-based; conditions: filed as agonist, time lower […], time upper 180.0 min
[24] = Drug metabolism in dog hepatocytes assessed as N-dealkylation by LC-MS/MS analysis; type: ADME, cell-based, Canis lupus familiaris, Hepatocyte
[25] = Drug metabolism in human hepatocytes assessed as taurine metabolite formation by LC-MS/MS analysis; type: ADME, cell-based, Hepatocyte
[26] = Drug metabolism in rat hepatocytes assessed as taurine metabolite formation by LC-MS/MS analysis; type: ADME, cell-based, Hepatocyte
[27] = Drug metabolism in dog hepatocytes assessed as taurine metabolite formation by LC-MS/MS analysis; type: ADME, cell-based, Canis lupus familiaris, Hepatocyte

Row | Structure (SMILES) | Emax [1] | EC50 [2] | metabolised at 0.5 h [3] | CLH [4] | clearance [5] | clearance [6] | Vd [7] | Vd [8] | Vd [9] | half-life [10] | half-life [11] | Cmax [12] | Cmax [13] | Tmax [14] | bioavailability [15] | bioavailability [16] | bioavailability [17] | inhibition (INH) [21] | Activity [22] | Activity [23] | further results
1 | CC#C[C@@H](CC(=O)O)c1ccc(OCc2ccc(CN3CCCc4cccc(OC)c43)s2)cc1 | 4% | > 10 µM | 38% | 0.17 h⁻¹ | 15.4 mL/min/kg | 4.6 mL/min/kg | 3.9 L/kg | 1.2 L/kg | 1 L/kg | 4.2 h | 4.4 h | 552 ng/mL | 2290 ng/mL | 0.6 h | 95% | 62% | 55% | Not Active | Active | Active | half-life [18]: 4.4 h; Drug metabolism [19]: Metabolite_Notdetected; Drug metabolism [20]: Metabolite_Detected
2 | CC#C[C@@H](CC(=O)O)c1ccc(OCc2ccc(CN3CCC4(C=Cc5ccccc54)CC3)cc2)cc1 [LY2881835] | 4% | > 10 µM | 79% |  |  |  |  |  |  |  |  |  |  |  |  |  |  | Not Active | Active | Active | 
3 | CC#C[C@@H](CC(=O)O)c1ccc(OCc2ccc(CN3CCC4(CCc5ccccc54)CC3)s2)cc1 | 4% | > 10 µM | 98% | 0.23 h⁻¹ | 9.3 mL/min/kg | 2.2 mL/min/kg | 1.6 L/kg | 0.8 L/kg | 0.2 L/kg | 1.7 h | 3.8 h | 184 ng/mL | 1100 ng/mL | 0.5 h | 46% | 21% | 17% | Not Active | Active | Active | Drug metabolism [24]: Metabolite_Detected; Drug metabolism [25]: Metabolite_Detected; Drug metabolism [26]: Metabolite_Detected; Drug metabolism [27]: Metabolite_Detected; half-life [18]: 3.8 h; Drug metabolism [19]: Metabolite_Notdetected; Drug metabolism [20]: Metabolite_Notdetected
4 | CC#C[C@@H](CC(=O)O)c1ccc(OCc2ccc(CN3CCC4(C=Cc5ccccc54)CC3)s2)cc1 |  |  |  |  |  |  |  |  |  |  |  |  |  |  |  |  |  |  |  |  | Drug metabolism [24]: Metabolite_Detected; Drug metabolism [25]: Metabolite_Detected; Drug metabolism [26]: Metabolite_Detected; Drug metabolism [27]: Metabolite_Detected

From ChEMBL document CHEMBL4765234 (J Med Chem, 2016)
